From PubChem BioAssay
Results filed as inconclusive are left out.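 Rule for the calls, unless noted: active = RAM network inhibition above 8.4% in each of two replicates, 3 SD over the compound average; inconclusive = above 8.4% inhibition in only one replicate; inactive = 8.4% inhibition or less in each replicate.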

Legend:
[1] = S. cerevisiae growth inhibition in permissive medium (OD615), pilot counter-assay for S. cerevisiae lifespan shortening project, permissive growth control (AID 705;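 active = growth inhibition above 25% in both replicates, a cutoff set 3 SD above the mean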); settings: OD615, 24 h, at 10 µM, hits give high values
In short: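 System – S. cerevisiae with engineered DeaD lifespan system · Buffer or medium – SC raffinose/galactose permissive medium · Schedule – cells pre-grown 4 h, then 24 h compound exposure, 30 °C humidified · Technique – culture turbidity as optical density at 615 nm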

[2] = S. cerevisiae growth inhibition in restrictive medium, OD615, pilot screen, restrictive growth control, yeast lifespan reduction project (AID 706;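 active = growth inhibition above a set limit, 3 SD over mean compound inhibition, in both replicates, cut at about 43% in these data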;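 note: modified DeaD lifespan yeast strain shifted to restrictive glucose medium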); settings: OD615, 48 h, at 10 µM, hits give high values
In short: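 Material: engineered S. cerevisiae DeaD strain / Medium: glucose-based CSMM-D restrictive medium / Compound: single dose of 10 µM compound final, 0.25% DMSO / Timing: 4 h pre-incubation, 48 h exposure at 30 °C / Technique: OD615 absorbance reading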

[3] = doxorubicin toxicity protection in MRP-1 cells – H69AR cells, CellTiter-Glo, duplicate, MRP-1 activator project, pilot screen (AID 807;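 active = viability increase at or above a cutoff of the median across tested compounds plus 3 SD, cut at about 8.5% in these data, passing the limit was not always enough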;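 note: compound pretreatment 18-22 h then 72 h combined with doxorubicin; 0% = doxorubicin alone and 100% = vehicle without doxorubicin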); settings: H69AR viability with doxorubicin, CellTiter-Glo luminescence; at 10 µM; hits give high values
[4] = viability of HCT116 without oncogenic beta-catenin – human colon tumor cells, pilot screen (AID 823;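 active = cell viability at or below a set limit in both duplicate runs, the limit being the all-compound median minus 4 SD, cut at about 23% in these data, passing the limit was not always enough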;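 note: 0% = wells killed by 20 µM Hyamine and 100% = untreated DMSO cell wells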); settings: HCT116 beta-catenin knockout viability, CellTiter-Glo, 60 h; at 10 µM; hits give low values
[5] = viability of PTEN-null HCT116 cells – cell-based, HCT116 clonal line, CellTiter-Glo, pilot screen (AID 824;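 active = viability at or below 27.92% in each of two runs, the all-compound median minus 4 SD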;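 note: 0% = 20 µM Hyamine control and 100% = vehicle cell control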); settings: HCT116 PTEN-deleted viability, 60 h, at 10 µM, hits give low values
[6] = RAM pathway blockade in budding yeast – dse1pr::URA3 reporter, 5-FOA selection, pilot screen (AID 869;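 active = inhibition over a set limit, the all-compound mean plus 3 SD, in both replicate runs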;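 note: 0% = DMSO wells with no growth and 100% = 10 µM 1-NA-PP1 with full growth; RAM network block rescues cells from 5-FOA so hits raise OD615 growth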); settings: S. cerevisiae dse1pr::URA3 5-FOA growth, OD615, 2 d; at 10 µM; hits give high values; strain carries analog-sensitive mutant Cbk1 kinase
[7] = RAM signaling pathway blockade in yeast – S. cerevisiae, Pdr1DBD-CYC8 efflux-inhibited sensitized strain, primary screen (AID 1298);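 note: 0% = DMSO untreated cells without growth and 100% = 10 µM 1-NA-PP1 full growth; higher means more yeast growth rescued from 5-FOA killing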; settings: S. cerevisiae cbk1-as DSE1-URA3 strain, 5-FOA growth OD615, 2 d; at 50 µM; hits give high values

O=C(CSc1nnc(-c2ccccc2)o1)Nc1ccccc1F
inactive: growth inhibition [1] -5.54% | growth inhibition [2] -2.1% | viability increase [3] -3.62% | viability [4] 37.7% | viability [5] 38% | inhibition [6] 2.13% | RAM network inhibition [7] 8.53%

c1ccc2[nH]c(-c3ccnc4ccccc34)nc2c1
inactive: growth inhibition [1] 0.915% | growth inhibition [2] -4.32% | viability increase [3] -4.45% | viability [4] 102% | viability [5] 95.9% | inhibition [6] 0.605% | RAM network inhibition [7] 2.99%

COc1ccc(-n2c(SCC(=O)Nc3cc(C)on3)nc3c(c2=O)SCC3)cc1
inactive: growth inhibition [1] -13.1% | growth inhibition [2] -6.83% | viability increase [3] 0.28% | viability [4] 112% | viability [5] 95.5% | inhibition [6] 4.46% | RAM network inhibition [7] 6.81%

O=C1C=C(N(CCO)CCO)C2(CCCCC2)O1
inactive: growth inhibition [1] -14.1% | growth inhibition [2] -18.7% | viability increase [3] -1.83% | viability [4] 90.1% | viability [5] 96% | inhibition [6] 1.23% | RAM network inhibition [7] 2%

CCOc1ccc(C(=O)Nc2cc(=O)n(C)c(=O)n2C)cc1
inactive: growth inhibition [1] -29.3% | growth inhibition [2] -26.3% | viability increase [3] -0.98% | viability [4] 101% | viability [5] 97.5% | inhibition [6] 1.9% | RAM network inhibition [7] 0.62%

COc1cc(C(=O)Nc2ccc(N(C)C)cc2)cc(OC)c1OC
inactive: growth inhibition [1] -13.9% | growth inhibition [2] -11.7% | viability increase [3] -5.23% | viability [4] 82.2% | viability [5] 82.9% | inhibition [6] 1.14% | RAM network inhibition [7] 2.49%

O=C(O)CCC(C(=O)O)n1c(O)c(C2=c3ccccc3=NC2=O)sc1=S (stereo not given)
inactive: growth inhibition [1] -5.76% | growth inhibition [2] -1.01% | viability increase [3] -4.54% | viability [4] 97.7% | viability [5] 95.3% | inhibition [6] 2.23% | RAM network inhibition [7] -0.11%

O=C(CSc1nc2ccccc2c(=O)n1-c1ccccc1)N1CCN(CCO)CC1
inactive: growth inhibition [1] -8.67% | growth inhibition [2] -3.58% | viability increase [3] -2.9% | viability [4] 99.5% | viability [5] 98.6% | inhibition [6] 0.595% | RAM network inhibition [7] 1.04%

CCn1cc(C(=O)NCC(=O)OC)c2cc(OC)c(OC)cc2c1=O
inactive: growth inhibition [1] -6.43% | growth inhibition [2] -18.9% | viability increase [3] 0.9% | viability [4] 105% | viability [5] 104% | inhibition [6] 0.59% | RAM network inhibition [7] 2.3%

CC1CC(C)CN(CCCNC(=O)CNC(=O)Cn2ccc3ccccc3c2=O)C1 (stereo not given)
inactive: growth inhibition [1] -3% | growth inhibition [2] -19.7% | viability increase [3] -0.78% | viability [4] 104% | viability [5] 98.9% | inhibition [6] 0.76% | RAM network inhibition [7] 2.22%

COc1cccc(-n2c(=O)[nH]cc(C(=O)Nc3ccc(NC(C)=O)cc3)c2=O)c1
inactive: growth inhibition [1] -13.3% | growth inhibition [2] 4% | viability increase [3] 0.63% | viability [4] 106% | viability [5] 96.6% | inhibition [6] 3.3% | RAM network inhibition [7] 4.32%

COc1ccccc1C1C(C(N)=O)=C(C)Nc2nc(-c3ccccc3Cl)nn21 (stereo not given)
inactive: growth inhibition [1] -4.68% | growth inhibition [2] -4.21% | viability increase [3] -2.13% | viability [4] 92.9% | viability [5] 95.8% | inhibition [6] 0.48% | RAM network inhibition [7] -2.19%

CCSc1nnc(NC(=O)c2c(-c3ccccc3Cl)noc2C)s1
inactive: growth inhibition [1] 0.595% | growth inhibition [2] 2.59% | viability increase [3] -1.87% | viability [4] 97.8% | viability [5] 88.2% | inhibition [6] 1.04% | RAM network inhibition [7] 8.79%

Cc1ccc(C(C(=O)NC2CCCC2)N2CCCCC2)cc1 (stereo not given)
inactive: growth inhibition [1] -2.54% | growth inhibition [2] -13.5% | viability increase [3] -1.32% | viability [4] 86.9% | viability [5] 90.6% | inhibition [6] 2.38% | RAM network inhibition [7] 5.61%

O=C1C2ON(c3ccccc3)C(c3ccncc3)C2C(=O)N1c1ccc(N2CCOCC2)cc1 (stereo not given)
inactive: growth inhibition [1] -13.7% | growth inhibition [2] 0.35% | viability increase [3] -0.72% | viability [4] 104% | viability [5] 103% | inhibition [6] 2.51% | RAM network inhibition [7] 0.47%

COCCCNC(=O)c1c(F)c(F)c(F)c(F)c1F
inactive: growth inhibition [1] -11.2% | growth inhibition [2] -2.95% | viability increase [3] -1.94% | viability [4] 95.7% | viability [5] 92.9% | inhibition [6] 0.09% | RAM network inhibition [7] -0.98%

COc1ccc(OC)c(N(CC(=O)Nc2ccc3c(c2)OCCO3)S(C)(=O)=O)c1
inactive: growth inhibition [1] -6.81% | growth inhibition [2] -3.32% | viability increase [3] -2.52% | viability [4] 92.4% | viability [5] 89.8% | inhibition [6] 0.825% | RAM network inhibition [7] 3.49%

COc1ccc(NC(=O)C2CCCN(S(=O)(=O)c3cccc4cccnc34)C2)c(OC)c1 (stereo not given)
inactive: growth inhibition [1] -9.1% | growth inhibition [2] -2.73% | viability increase [3] -2.29% | viability [4] 70.4% | viability [5] 70.7% | inhibition [6] 1.19% | RAM network inhibition [7] 9.52%

CCOC(=O)C1=C(C)NC(=O)NC1c1ccc(N(CC)CC)cc1 (stereo not given)
inactive: growth inhibition [1] -11.1% | growth inhibition [2] -3.54% | viability increase [3] -1.3% | viability [4] 97.5% | viability [5] 99.3% | inhibition [6] 1.44% | RAM network inhibition [7] 1.67%

CC(C)(C)c1ccc(NC(=O)NCc2ccco2)cc1
inactive: growth inhibition [1] -8.65% | growth inhibition [2] 2.62% | viability increase [3] -5% | viability [4] 63.8% | viability [5] 64.5% | inhibition [6] 1.23% | RAM network inhibition [7] -0.31%

Cn1c(NCCO)nc2c(c1=O)C1(CCCCC1)Cc1ccccc1-2
inactive: growth inhibition [1] -13.2% | growth inhibition [2] -9.4% | viability increase [3] -2.31% | viability [4] 84% | viability [5] 76% | inhibition [6] 2.31% | RAM network inhibition [7] 5%

Cc1ccc(-n2c(SCC(=O)NCC3CCCO3)nc3c(c2=O)SCC3)cc1 (stereo not given)
inactive: growth inhibition [1] -10.7% | growth inhibition [2] -16.9% | viability increase [3] -1.96% | viability [4] 100% | viability [5] 96.7% | inhibition [6] 3.09% | RAM network inhibition [7] 2.18%

c1ccc2c(c1)CCN(c1nc3ccccc3n3cnnc13)C2
inactive: growth inhibition [1] -1.93% | growth inhibition [2] 10.2% | viability increase [3] -8.63% | viability [4] 65.1% | viability [5] 68.9% | inhibition [6] 0.5% | RAM network inhibition [7] -0.31%

COc1cccc2c(=O)n(CC(=O)NC3CCCC3)ccc12
inactive: growth inhibition [1] -19.3% | growth inhibition [2] -5.62% | viability increase [3] -1.22% | viability [4] 99.1% | viability [5] 94% | inhibition [6] -0.215% | RAM network inhibition [7] 3.83%

C=CCC(=O)OCC(=O)Nc1ccc(Oc2ccccc2)cc1
inactive: growth inhibition [1] 6.73% | growth inhibition [2] 5% | viability increase [3] -5.15% | viability [4] 94.2% | viability [5] 94.1% | inhibition [6] -0.25% | RAM network inhibition [7] -0.31%

CCN1CCN(C(=O)c2cc3c(s2)-c2ccccc2S(=O)(=O)C3)CC1
inactive: growth inhibition [1] -4.69% | growth inhibition [2] -9.1% | viability increase [3] -2.15% | viability [4] 99.6% | viability [5] 92.5% | inhibition [6] 2.36% | RAM network inhibition [7] 0.72%

CCCNC(=O)C(Cc1ccccc1)NS(=O)(=O)c1ccc2c(c1)CCC(=O)N2 (stereo not given)
inactive: growth inhibition [1] -5.35% | growth inhibition [2] -3.94% | viability increase [3] 0.26% | viability [4] 101% | viability [5] 102% | inhibition [6] 0.755% | RAM network inhibition [7] 1.71%

c1coc(-c2nc(-c3ccco3)c(-c3ccco3)nc2-c2ccco2)c1
inactive: growth inhibition [1] -25.2% | growth inhibition [2] -38.9% | viability increase [3] -2.54% | viability [4] 97.6% | viability [5] 86.5% | inhibition [6] 2.14% | RAM network inhibition [7] 0.57%

CC(C)N(C(=O)CN(C#N)c1nc(N(C)C)nc(N(C)C)n1)c1ccccc1
inactive: growth inhibition [1] -16.1% | growth inhibition [2] -7.49% | viability increase [3] -2.51% | viability [4] 100% | viability [5] 106% | inhibition [6] 2.33% | RAM network inhibition [7] 4.46%

O=C(Nc1c(F)c(F)c(F)c(F)c1F)C1CCCCC1
inactive: growth inhibition [1] -1.42% | growth inhibition [2] -6.55% | viability increase [3] -1.05% | viability [4] 80% | viability [5] 89.2% | inhibition [6] 0.88% | RAM network inhibition [7] 7.02%

CCC1CC(C)(C(=O)Nc2ccc(S(N)(=O)=O)cc2)OC1=O (stereo not given)
inactive: growth inhibition [1] -2.94% | growth inhibition [2] 3.6% | viability increase [3] 1.12% | viability [4] 102% | viability [5] 98.1% | inhibition [6] 1.36% | RAM network inhibition [7] 3.69%

COc1cccc(-c2nc(CS(=O)(=O)CC(=O)NCc3ccccc3OC)c(C)o2)c1
inactive: growth inhibition [1] 5.72% | growth inhibition [2] 2.59% | viability increase [3] -1.62% | viability [4] 95.9% | viability [5] 89.1% | inhibition [6] 1.55% | RAM network inhibition [7] 3.2%

CCOc1ccc(NC(=O)CSc2nnc(Cc3cccn3C)n2-c2ccc(F)cc2)cc1
inactive: growth inhibition [1] 11.1% | growth inhibition [2] 19.2% | viability increase [3] -4.64% | viability [4] 95.7% | viability [5] 91% | inhibition [6] 1.56% | RAM network inhibition [7] 6.97%

CC1Cc2ccccc2N1C(=O)C1CCCN(S(=O)(=O)c2cccc3cccnc23)C1 (stereo not given)
inactive: growth inhibition [1] -6.46% | growth inhibition [2] -11% | viability increase [3] -5.48% | viability [4] 67.9% | viability [5] 62.2% | inhibition [6] 2.08% | RAM network inhibition [7] 7.93%

Oc1c(/C=N/c2ncn[nH]2)ccc2ccccc12
inactive: growth inhibition [1] -9.29% | growth inhibition [2] -4.74% | viability increase [3] -0.29% | viability [4] 98.3% | viability [5] 101% | inhibition [6] -0.085% | RAM network inhibition [7] -1.12%
